The text below walks through data of ChEMBL document CHEMBL3102736, “Synthesis and evaluation of cytotoxic activities of new guanidines derived from carbazoles” (Bioorg Med Chem Lett, 2014).

Assay [1] has as its system KB. Put plainly: Cytotoxicity against human KB cells at 10^-6 M after 72 hrs by MTS assay. In kind it is functional. The gist of the method:
(§1)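 KB and MRC5-SV2 cells grown in D-MEM with 10% fetal calf serum and antibiotics under 5% CO2. Seeded at 650–2000 cells/well and dosed 24 h later at 10^-6 or 10^-5 M from DMSO (1% final). After 72 h, MTS added for 3 h at 37 °C, then A490 read. % inhibition = (1 − OD treated/OD control) × 100.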
(Formazan colour is commonly taken as a measure of viable cells.)

The test system of assay [2] is KB. In words: Cytotoxicity against human KB cells at 10^-5 M after 72 hrs by MTS assay. Type of assay: functional. The gist of the method: as §1
The next assay has as its system HL-60. Put plainly: Cytotoxicity against human HL60 cells after 72 hrs by MTS assay. Particulars: HL-60, 72 h. In kind it is functional, cell-based. The essentials: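 HL60 cells cultured in supplemented RPMI (10% fetal calf serum) under 5% CO2. Seeded at 650–2000 cells/well and treated 24 h later with compound from DMSO (1% final), 0.5 nM–10 µM. After 72 h, MTS added for 3 h at 37 °C, then A490 read. IC50 taken as 50% inhibition of proliferation; separate duplicate experiments.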

Assay [3] has as its system DNA. In words: Binding affinity to calf thymus DNA at 10^-4 M by fluorescence assay. Type of assay: nucleic-acid assay. To be noted: Bos taurus. The gist of the method:
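Fluorescence titration at 37 °C in 0.01 M Tris, pH 7.4. Compound working solution at 10^-4 M (diluted from a 10^-2 M DMSO stock); calf thymus DNA added at increasing levels across 25–100 µg/mL. Excitation at 290 nm, emission recorded over 330–390 nm.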

Assay [4] deals with PC-3. In words: Cytotoxicity against human PC3 cells at 10^-5 M after 72 hrs by MTS assay. Type of assay: functional, cell-based. The essentials:
(§2)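 HCT116, MCF7 and PC3 cells grown in RPMI with 10% fetal calf serum and antibiotics under 5% CO2. Seeded at 650–2000 cells/well and dosed 24 h later at 10^-6 or 10^-5 M from DMSO (1% final). After 72 h, MTS added for 3 h at 37 °C, then A490 read. % inhibition = (1 − OD treated/OD control) × 100.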

Assay [5] concerns MCF7. Put plainly: Cytotoxicity against human MCF7 cells at 10^-6 M after 72 hrs by MTS assay. Type of assay: functional, cell-based. The gist of the method:
as §2

In assay [6] the test system is MRC5. In words: Cytotoxicity against human MRC5 cells at 10^-6 M after 72 hrs by MTS assay. Type of assay: functional, cell-based. The essentials: as §1
The subject of assay [7] is HCT-116. In words: Cytotoxicity against human HCT116 cells at 10^-5 M after 72 hrs by MTS assay. In kind it is functional, cell-based. The essentials: as §2
In assay [8] the test system is MCF7. Put plainly: Cytotoxicity against human MCF7 cells at 10^-5 M after 72 hrs by MTS assay. In kind it is functional, cell-based. The gist of the method: as §2
The test system of assay [9] is HCT-116. Put plainly: Cytotoxicity against human HCT116 cells at 10^-6 M after 72 hrs by MTS assay. Type of assay: functional, cell-based. The gist of the method:
as §2

Assay [10] relates to MRC5. In words: Cytotoxicity against human MRC5 cells at 10^-5 M after 72 hrs by MTS assay. Type of assay: functional, cell-based. The gist of the method: as §1
Assay [11] relates to PC-3. Put plainly: Cytotoxicity against human PC3 cells at 10^-6 M after 72 hrs by MTS assay. Type of assay: functional, cell-based. The gist of the method: as §2
For assay [12], the system named is DNA. Put plainly: Binding affinity to calf thymus DNA at 10^-4 M by UV-Visible spectrophotometry. To be noted: Bos taurus. In kind it is nucleic-acid assay. The gist of the method: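 Compound working solution at 10^-4 M (diluted from DMSO stock in 0.01 M Tris) in Tris buffer (0.01 M, pH 7.4) at 37 °C. UV-Vis absorption spectra (230–500 nm) recorded without and with calf thymus DNA at a fixed 100 µg/mL.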

Active and inactive are the calls of the source. The rule behind the calls is not given here.

By inhibition is commonly meant how much of the control response was suppressed. A lower inhibition goes with little suppression. In general, IC50 refers to the concentration that inhibits the measured activity by half. Read a low IC50 as greater potency in that assay. With `Cc1cc(/N=C(\N)NC(C)(C)C)c(C)c2c1[nH]c1ccc(Br)cc12`, the inhibition at 1 µM in the assay on KB [1] was 16%. The inhibition at 10 µM in the assay with KB [2] was 100%. Also, 4 µM corresponded to half-maximal inhibition in the assay with HL-60 (IC50). For the same compound, in the assay on DNA [3], the result was Active.

As for `CCC(CC)N/C(N)=N/c1cc(C)c2[nH]c3ccc(Br)cc3c2c1C`, the inhibition at 1 µM with KB [1] came to 15%. Further, the result in the assay with PC-3 [4], with HCT-116 [7], with MCF7 [8], with DNA [3], in the assay on MRC5 [10] and in the assay with DNA [12] was Active. Besides, the outcome in the assay on MCF7 [5], in the assay with MRC5 [6], in the assay on HCT-116 [9] and with PC-3 [11] was inactive. The same compound registered an inhibition at 10 µM in the assay with KB [2] of 100%. In the assay with HL-60, this compound registered a concentration for half-maximal inhibition (IC50) of 3.1 µM.

`CCCCN/C(N)=N/c1cc(C)c2[nH]c3ccc(Br)cc3c2c1C` displayed an inhibition at 1 µM with KB [1] of 26%. Also, in the assay with KB [2], the inhibition at 10 µM was 100%. Moreover, the IC50 in the assay on HL-60 is 3.5 µM. Besides, the outcome in the assay with DNA [3] was Active.

Consider `CCCN/C(N)=N/c1cc(C)c2[nH]c3ccccc3c2c1C`, for which, in the assay on KB [1], at 1 µM the inhibition was 18%. The compound further returned an inhibition at 10 µM with KB [2] of 91%. Besides, the result with DNA [3] was Active.

As to `CCCCN/C(N)=N/c1cc(C)c2[nH]c3ccccc3c2c1C`, the inhibition at 1 µM in the assay on KB [1] is 5%. Further, the inhibition at 10 µM in the assay on KB [2] was 98%. Besides, the result in the assay on DNA [3] was Active.

`CCOC(=O)Oc1ccc2[nH]c3c(C)cc(N=C(N)N)c(C)c3c2c1` showed an inhibition at 1 µM in the assay on KB [1] of 0%. In the assay on KB [2], this compound displayed an inhibition at 10 µM of 73%.
